Measured values from PMC6605687 (The Journal of General Physiology, 2019).
Residue numbers refer to the chain shown, from its start.

What was measured:
rP2X2 Lys69Gln = biological target: T1, rP2X2 Lys69Gln (Rattus norvegicus, UniProt P49653, K69Q); assay: Two-electrode voltage clamp, oocytes expressing rP2X2 Lys69Gln; type: cell-based; conditions: for EC50: EC50, Lys69Gln
T1 sequence (P49653 1-472 K69Q): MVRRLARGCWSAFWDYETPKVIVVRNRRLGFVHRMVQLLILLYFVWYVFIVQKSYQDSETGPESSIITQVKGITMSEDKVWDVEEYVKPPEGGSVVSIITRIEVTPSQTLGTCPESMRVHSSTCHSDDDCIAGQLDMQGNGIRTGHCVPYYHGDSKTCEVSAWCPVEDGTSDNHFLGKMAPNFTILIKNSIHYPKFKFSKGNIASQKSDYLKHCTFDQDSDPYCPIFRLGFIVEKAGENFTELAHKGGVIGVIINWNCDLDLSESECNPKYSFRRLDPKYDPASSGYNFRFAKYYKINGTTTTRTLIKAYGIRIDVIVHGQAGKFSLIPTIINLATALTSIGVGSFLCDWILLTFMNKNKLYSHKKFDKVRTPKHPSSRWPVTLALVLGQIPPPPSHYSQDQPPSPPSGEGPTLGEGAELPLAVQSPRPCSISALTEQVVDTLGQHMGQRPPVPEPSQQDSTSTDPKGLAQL
Outline: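 Mutations were made by site-directed mutagenesis. Xenopus oocytes were injected with rP2X2 mRNA and incubated in L-15 at 18°C. Two-electrode voltage clamp was done 1–2 days later at −40 mV under ND96 perfusion (pH 7.4). ATP concentration-response currents were normalised and fitted to a one-component Hill equation for EC50 and Hill coefficient. Results are mean ± SEM, tested by one-way ANOVA with Dunnett's test against WT.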

[1] = biological target: T2, rat P2X2 receptor (rP2X2R) WT (Rattus norvegicus, UniProt P49653); type: cell-based
T2 sequence (P49653 1-472): T1 sequence (P49653 1-472 K69Q) with Q69K
Outline: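 Collagenase-digested Xenopus oocytes were injected with WT rP2X2 mRNA (30 ng) and kept in L-15 at 18°C. Two-electrode voltage clamp was done 1–2 days later at −40 mV in ND96 (pH 7.4). Agonists were freshly dissolved in ND96 at pH 7.4. Responses were normalised to 1 mM ATP current in the same cell, and Hill fits gave EC50 and nH. Relative efficacy is the agonist maximal current versus 1 mM ATP. Results are mean ± SEM, compared by one-way ANOVA with Dunnett's test.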

EC50 (rP2X2 Lys69Gln): > 5 mM
EC50 (rP2X2 Lys69Gln; mean ± SEM): 16.6 mM
nH (Hill coefficient) (rP2X2 Lys69Gln; Lys69Gln): 2.4 ± 0.1
EC50 [1]: 0.032 ± 0.004 mM
Compound: Nc1ncnc2c1ncn2[C@@H]1O[C@H](COP(=O)(O)OP(=O)(O)OP(=O)(O)O)[C@@H](O)[C@H]1O [ATP, Adenosine 5′-triphosphate]
